# From ChEMBL document CHEMBL2331542, “Synthesis and in vitro antibacterial activity of quinolone/naphthyridone derivatives containing 3-alkoxyimino-4-(methyl)aminopiperidine scaffolds” (2013)
# Key:
# Type in all cases: functional
# Escherichia coli [1] = test: Antibacterial activity against extended-spectrum beta-lactamase-producing Escherichia coli isolate 12-4
# In short: (§1)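 MIC determined in vitro by a standard technique and defined as the lowest compound concentration giving complete inhibition of bacterial growth. The Gram-positive and Gram-negative panels were tested alongside gemifloxacin, levofloxacin and ciprofloxacin reference drugs.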
# Escherichia coli [2] = test: Antibacterial activity against extended-spectrum beta-lactamase-producing Escherichia coli isolate 12-2; in short: as §1
# Escherichia coli [3] = test: Antibacterial activity against extended-spectrum beta-lactamase-producing Escherichia coli isolate 12-1; in short: as §1
# Escherichia coli [4] = test: Antibacterial activity against Escherichia coli isolate 12-5; in short: as §1
# Escherichia coli [5] = test: Antibacterial activity against Escherichia coli isolate 12-4; in short: as §1
# Escherichia coli [6] = test: Antibacterial activity against Escherichia coli isolate 12-1; in short: as §1
# Escherichia coli [7] = test: Antibacterial activity against Escherichia coli ATCC 25922; in short: as §1
# Streptococcus pneumoniae [8] = test: Antibacterial activity against Streptococcus pneumoniae isolate 12-5; in short: as §1
# Streptococcus pneumoniae [9] = test: Antibacterial activity against Streptococcus pneumoniae isolate 12-2; in short: as §1
# [10] = tested on: Staphylococcus epidermidis; test: Antibacterial activity against methicillin-resistant Staphylococcus epidermidis isolate 12-35
# In short: (§2)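 MIC determined in vitro by standard techniques, defined as the lowest compound concentration giving complete inhibition of bacterial growth. Gemifloxacin, levofloxacin and ciprofloxacin were tested alongside as reference drugs.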
# [11] = tested on: Staphylococcus epidermidis; test: Antibacterial activity against methicillin-resistant Staphylococcus epidermidis isolate 12-33; in short: as §2
# [12] = tested on: Staphylococcus epidermidis; test: Antibacterial activity against methicillin-resistant Staphylococcus epidermidis isolate 12-5; in short: as §2
# [13] = tested on: Staphylococcus epidermidis; test: Antibacterial activity against methicillin-sensitive Staphylococcus epidermidis isolate 12-3; in short: as §1
# [14] = tested on: Staphylococcus epidermidis; test: Antibacterial activity against methicillin-sensitive Staphylococcus epidermidis isolate 12-2; in short: as §1
# [15] = tested on: Staphylococcus epidermidis; test: Antibacterial activity against methicillin-sensitive Staphylococcus epidermidis isolate 12-1; in short: as §1
# Staphylococcus aureus [16] = test: Antibacterial activity against methicillin-resistant Staphylococcus aureus isolate 12-15; in short: as §2
# Staphylococcus aureus [17] = test: Antibacterial activity against methicillin-resistant Staphylococcus aureus isolate 12-13; in short: as §2
# Staphylococcus aureus [18] = test: Antibacterial activity against methicillin-resistant Staphylococcus aureus isolate 12-3; in short: as §2
# Staphylococcus aureus [19] = test: Antibacterial activity against methicillin-sensitive Staphylococcus aureus isolate 12-10; in short: as §1
# Staphylococcus aureus [20] = test: Antibacterial activity against methicillin-sensitive Staphylococcus aureus isolate 12-7; in short: as §1
# Staphylococcus aureus [21] = test: Antibacterial activity against methicillin-sensitive Staphylococcus aureus isolate 12-6; in short: as §1
# Staphylococcus aureus [22] = test: Antibacterial activity against Staphylococcus aureus […]; in short: as §1
# Pseudomonas aeruginosa [23] = test: Antibacterial activity against Pseudomonas aeruginosa isolate 12-2; in short: as §1
# Pseudomonas aeruginosa [24] = test: Antibacterial activity against Pseudomonas aeruginosa isolate 12-1; in short: as §1
# Pseudomonas aeruginosa [25] = test: Antibacterial activity against Pseudomonas aeruginosa ATCC 27853; in short: as §1
# Klebsiella pneumoniae [26] = test: Antibacterial activity against extended-spectrum beta-lactamase-producing Klebsiella pneumoniae isolate 12-4; in short: as §1
# Klebsiella pneumoniae [27] = test: Antibacterial activity against extended-spectrum beta-lactamase-producing Klebsiella pneumoniae isolate 12-2; in short: as §1
# Klebsiella pneumoniae [28] = test: Antibacterial activity against extended-spectrum beta-lactamase-producing Klebsiella pneumoniae isolate 12-1; in short: as §1
# Klebsiella pneumoniae [29] = test: Antibacterial activity against Klebsiella pneumoniae isolate 12-4; in short: as §1
# Klebsiella pneumoniae [30] = test: Antibacterial activity against Klebsiella pneumoniae isolate 12-2; in short: as §1
# Klebsiella pneumoniae [31] = test: Antibacterial activity against Klebsiella pneumoniae isolate 12-1; in short: as §1
smiles,measurement,setting,value
CNC1CCN(c2c(F)cc3c(=O)c(C(=O)O)cn(C4CC4)c3c2F)C/C1=N\OC (centres undefined),MIC,Escherichia coli [1],128 µg/mL
same,MIC,Escherichia coli [2],> 128 µg/mL
same,MIC,Escherichia coli [3],> 128 µg/mL
same,MIC,Escherichia coli [4],> 128 µg/mL
same,MIC,Escherichia coli [5],> 128 µg/mL
same,MIC,Escherichia coli [6],2 µg/mL
same,MIC,Escherichia coli [7],0.03 µg/mL
same,MIC,Streptococcus pneumoniae [8],0.06 µg/mL
same,MIC,Streptococcus pneumoniae [9],0.06 µg/mL
same,MIC,[10],0.015 µg/mL
same,MIC,[11],< 0.008 µg/mL
same,MIC,[12],0.015 µg/mL
same,MIC,[13],0.25 µg/mL
same,MIC,[14],0.5 µg/mL
same,MIC,[15],0.25 µg/mL
same,MIC,Staphylococcus aureus [16],0.06 µg/mL
same,MIC,Staphylococcus aureus [17],0.06 µg/mL
same,MIC,Staphylococcus aureus [18],0.06 µg/mL
same,MIC,Staphylococcus aureus [19],0.03 µg/mL
same,MIC,Staphylococcus aureus [20],0.06 µg/mL
same,MIC,Staphylococcus aureus [21],0.03 µg/mL
same,MIC,Staphylococcus aureus [22],0.25 µg/mL
same,MIC,Pseudomonas aeruginosa [23],8 µg/mL
same,MIC,Pseudomonas aeruginosa [24],8 µg/mL
same,MIC,Pseudomonas aeruginosa [25],4 µg/mL
same,MIC,Klebsiella pneumoniae [26],0.5 µg/mL
same,MIC,Klebsiella pneumoniae [27],8 µg/mL
same,MIC,Klebsiella pneumoniae [28],8 µg/mL
same,MIC,Klebsiella pneumoniae [29],0.5 µg/mL
same,MIC,Klebsiella pneumoniae [30],0.5 µg/mL
same,MIC,Klebsiella pneumoniae [31],0.5 µg/mL
CNC1CCN(c2ccc3c(=O)c(C(=O)O)cn(C4CC4)c3n2)C/C1=N\OC (centres undefined),MIC,Escherichia coli [1],64 µg/mL
same,MIC,Escherichia coli [2],128 µg/mL
same,MIC,Escherichia coli [3],> 128 µg/mL
same,MIC,Escherichia coli [4],> 128 µg/mL
same,MIC,Escherichia coli [5],> 128 µg/mL
same,MIC,Escherichia coli [6],64 µg/mL
same,MIC,Escherichia coli [7],0.5 µg/mL
same,MIC,Streptococcus pneumoniae [8],4 µg/mL
same,MIC,Streptococcus pneumoniae [9],4 µg/mL
same,MIC,[10],2 µg/mL
same,MIC,[11],4 µg/mL
same,MIC,[12],2 µg/mL
same,MIC,[13],8 µg/mL
same,MIC,[14],16 µg/mL
same,MIC,[15],8 µg/mL
same,MIC,Staphylococcus aureus [16],4 µg/mL
same,MIC,Staphylococcus aureus [17],4 µg/mL
same,MIC,Staphylococcus aureus [18],4 µg/mL
same,MIC,Staphylococcus aureus [19],2 µg/mL
same,MIC,Staphylococcus aureus [20],4 µg/mL
same,MIC,Staphylococcus aureus [21],2 µg/mL
same,MIC,Staphylococcus aureus [22],0.5 µg/mL
same,MIC,Pseudomonas aeruginosa [23],8 µg/mL
same,MIC,Pseudomonas aeruginosa [24],16 µg/mL
same,MIC,Pseudomonas aeruginosa [25],8 µg/mL
same,MIC,Klebsiella pneumoniae [26],2 µg/mL
same,MIC,Klebsiella pneumoniae [27],> 128 µg/mL
same,MIC,Klebsiella pneumoniae [28],128 µg/mL
same,MIC,Klebsiella pneumoniae [29],2 µg/mL
same,MIC,Klebsiella pneumoniae [30],2 µg/mL
same,MIC,Klebsiella pneumoniae [31],2 µg/mL
CCn1cc(C(=O)O)c(=O)c2cc(F)c(N3CCC(NC)/C(=N/OC)C3)c(F)c21 (centres undefined),MIC,Escherichia coli [1],128 µg/mL
same,MIC,Escherichia coli [2],> 128 µg/mL
same,MIC,Escherichia coli [3],> 128 µg/mL
same,MIC,Escherichia coli [4],> 128 µg/mL
same,MIC,Escherichia coli [5],> 128 µg/mL
same,MIC,Escherichia coli [6],8 µg/mL
same,MIC,Escherichia coli [7],0.5 µg/mL
same,MIC,Streptococcus pneumoniae [8],1 µg/mL
same,MIC,Streptococcus pneumoniae [9],1 µg/mL
same,MIC,[10],0.5 µg/mL
same,MIC,[11],8 µg/mL
same,MIC,[12],0.5 µg/mL
same,MIC,[13],0.5 µg/mL
same,MIC,[14],16 µg/mL
same,MIC,[15],0.5 µg/mL
same,MIC,Staphylococcus aureus [16],1 µg/mL
same,MIC,Staphylococcus aureus [17],1 µg/mL
same,MIC,Staphylococcus aureus [18],1 µg/mL
same,MIC,Staphylococcus aureus [19],0.5 µg/mL
same,MIC,Staphylococcus aureus [20],1 µg/mL
same,MIC,Staphylococcus aureus [21],0.5 µg/mL
same,MIC,Staphylococcus aureus [22],0.125 µg/mL
same,MIC,Pseudomonas aeruginosa [23],8 µg/mL
same,MIC,Pseudomonas aeruginosa [24],8 µg/mL
same,MIC,Pseudomonas aeruginosa [25],8 µg/mL
same,MIC,Klebsiella pneumoniae [26],1 µg/mL
same,MIC,Klebsiella pneumoniae [27],32 µg/mL
same,MIC,Klebsiella pneumoniae [28],16 µg/mL
same,MIC,Klebsiella pneumoniae [29],1 µg/mL
same,MIC,Klebsiella pneumoniae [30],4 µg/mL
same,MIC,Klebsiella pneumoniae [31],4 µg/mL
CCO/N=C1\CN(c2c(F)cc3c(=O)c(C(=O)O)cn(C4CC4)c3c2OC)CCC1NC (centres undefined),MIC,Escherichia coli [1],32 µg/mL
same,MIC,Escherichia coli [2],> 128 µg/mL
same,MIC,Escherichia coli [3],> 128 µg/mL
same,MIC,Escherichia coli [4],> 128 µg/mL
same,MIC,Escherichia coli [5],> 128 µg/mL
same,MIC,Escherichia coli [6],8 µg/mL
same,MIC,Escherichia coli [7],16 µg/mL
same,MIC,Streptococcus pneumoniae [8],1 µg/mL
same,MIC,Streptococcus pneumoniae [9],0.25 µg/mL
same,MIC,[10],1 µg/mL
same,MIC,[11],1 µg/mL
same,MIC,[12],1 µg/mL
same,MIC,[13],0.5 µg/mL
same,MIC,[14],1 µg/mL
same,MIC,[15],0.5 µg/mL
same,MIC,Staphylococcus aureus [16],0.25 µg/mL
same,MIC,Staphylococcus aureus [17],0.25 µg/mL
same,MIC,Staphylococcus aureus [18],0.25 µg/mL
same,MIC,Staphylococcus aureus [19],0.125 µg/mL
same,MIC,Staphylococcus aureus [20],32 µg/mL
same,MIC,Staphylococcus aureus [21],0.25 µg/mL
same,MIC,Staphylococcus aureus [22],0.125 µg/mL
same,MIC,Pseudomonas aeruginosa [23],16 µg/mL
same,MIC,Pseudomonas aeruginosa [24],16 µg/mL
same,MIC,Pseudomonas aeruginosa [25],16 µg/mL
same,MIC,Klebsiella pneumoniae [26],> 128 µg/mL
same,MIC,Klebsiella pneumoniae [27],32 µg/mL
same,MIC,Klebsiella pneumoniae [28],32 µg/mL
same,MIC,Klebsiella pneumoniae [29],2 µg/mL
same,MIC,Klebsiella pneumoniae [30],4 µg/mL
same,MIC,Klebsiella pneumoniae [31],4 µg/mL
